Source: ChEMBL document CHEMBL1131443, “Development of dual-acting agents for thromboxane receptor antagonism and thromboxane synthase inhibition. 3. Synthesis and biological activities of oxazolecarboxamide-substituted omega-phenyl-omega-(3-pyridyl)alkenoic acid derivatives and related compounds” (J Med Chem, 1998)

Assays:
[1] = molecular target: T1, Thromboxane A2 receptor (Homo sapiens, UniProt P21731); assay: In vitro for antagonistic activity against […]; assay type: functional
T1 sequence (P21731 whole entry): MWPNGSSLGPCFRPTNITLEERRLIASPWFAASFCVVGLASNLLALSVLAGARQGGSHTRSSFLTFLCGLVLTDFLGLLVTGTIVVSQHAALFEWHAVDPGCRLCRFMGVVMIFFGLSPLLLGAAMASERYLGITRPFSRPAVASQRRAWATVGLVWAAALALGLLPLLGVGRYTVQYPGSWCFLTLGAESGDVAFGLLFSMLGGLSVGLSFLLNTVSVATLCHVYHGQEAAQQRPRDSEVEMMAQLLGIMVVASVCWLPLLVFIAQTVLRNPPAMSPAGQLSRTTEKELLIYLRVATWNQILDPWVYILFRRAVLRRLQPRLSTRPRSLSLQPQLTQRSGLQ
How it was run: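 Buffer was 10 mM Hepes, 2 mM CHAPS and 10 μM indomethacin, pH 7.4. Competitor range 10^-10 to 10^-5 M; incubation 30 °C for 30 min; stopped with ice-cold 25 mM Tris pH 7.4 and filtered. Nonspecific binding taken with 10 μM SQ29548. Run in triplicate.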

[2] = molecular target: T2, Thromboxane-A synthase (Homo sapiens, UniProt P24557); assay: In vitro for inhibitory activity against thromboxane synthase
T2 sequence (P24557 whole entry): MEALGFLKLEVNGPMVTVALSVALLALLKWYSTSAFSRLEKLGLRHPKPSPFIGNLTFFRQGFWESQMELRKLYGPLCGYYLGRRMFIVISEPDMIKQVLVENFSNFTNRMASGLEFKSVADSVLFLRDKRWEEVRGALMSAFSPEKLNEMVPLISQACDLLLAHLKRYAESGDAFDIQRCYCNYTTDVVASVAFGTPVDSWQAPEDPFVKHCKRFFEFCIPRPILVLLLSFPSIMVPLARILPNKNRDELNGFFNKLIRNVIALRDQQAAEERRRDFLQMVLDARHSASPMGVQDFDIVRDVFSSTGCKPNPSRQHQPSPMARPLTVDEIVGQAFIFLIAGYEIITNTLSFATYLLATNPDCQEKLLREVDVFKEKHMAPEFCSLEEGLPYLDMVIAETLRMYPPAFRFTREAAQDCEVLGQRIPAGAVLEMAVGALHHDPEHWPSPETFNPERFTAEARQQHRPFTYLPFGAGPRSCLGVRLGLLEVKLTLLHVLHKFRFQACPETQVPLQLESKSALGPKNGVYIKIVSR
How it was run: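 Compound or vehicle incubated with whole human blood for 30 min at 37 °C, then serum was prepared. Serum TXB2, the stable TXA2 metabolite, was measured by radioimmunoassay. Run in triplicate.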

[3] = species on record: Homo sapiens; assay: Inhibition of U-46,619 (1 uM)-induced platelet aggregation in human platelet-rich plasma(PRP); assay type: functional
How it was run: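 Citrated blood (1/10 volume 3.8% trisodium citrate) from volunteers free of platelet-affecting medication for 10 days; PRP spun at 100g for 12 min. Compound or vehicle preincubated with PRP for 1 min at 37 °C. Aggregation induced with U46619 and followed for 3 min.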

Row | Kd [1] [nM] | IC50 [2] [nM] | IC50 [3] [µM] | Compound
1 | 119 | 2.7 |  | COc1ccc(CCCNC(=O)c2coc(-c3ccc(/C(=C\CCCCC(=O)O)c4cccnc4)cc3)n2)cc1
2 |  |  | 0.5 | O=C(O)CCCC/C=C(\c1ccc(-c2nc(C(=O)NCCCCOc3ccccc3)co2)cc1)c1cccnc1
3 |  |  | 4 | O=C(O)CCCC/C=C(\c1ccc(-c2nc(C(=O)NS(=O)(=O)c3ccc(Cl)cc3)co2)cc1)c1cccnc1
4 | 82.4 | 9.4 |  | O=C(O)CCCC/C=C(\c1ccc(-c2nc(C(=O)NCCc3ccccc3)co2)cc1)c1cccnc1
5 | 156 | 47.5 |  | O=C(O)CCCC/C=C(\c1ccc(-c2nc(C(=O)NCCOCc3ccccc3)co2)cc1)c1cccnc1
6 |  |  | 5 | O=C(O)CCCC/C=C(\c1ccc(-c2nc(C(=O)N[C@@H]3C[C@H]3c3ccccc3)co2)cc1)c1cccnc1

The next lines start with the molecule.

Row | Compound | Kd [1] [nM] | IC50 [2] [nM] | IC50 [3] [µM]
7 | O=C(O)CCCC/C=C(\c1ccc(-c2nc(C(=O)NCCOCC3CCCCC3)co2)cc1)c1cccnc1 | 43.3 | 36.7 | 
8 | CC(OCCCNC(=O)c1coc(-c2ccc(/C(=C\CCCCC(=O)O)c3cccnc3)cc2)n1)C1CCCCC1 (configuration not stated) |  |  | 5
9 | CCOCCCNC(=O)c1coc(-c2ccc(/C(=C\CCCCC(=O)O)c3cccnc3)cc2)n1 | 1400 |  | 
10 | O=C(O)CCCC/C=C(\c1ccc(-c2nc(C(=O)NCCCN3CCOCC3)co2)cc1)c1cccnc1 |  | 50.8 | 
11 | O=C(O)CCCC/C=C(\c1ccc(-c2nc(C(=O)NCCCCC3CCCCC3)co2)cc1)c1cccnc1 |  |  | 0.4
12 | O=C(O)CCCCO/N=C(/c1cccnc1)c1cccc(C(F)(F)F)c1 [RIDOGREL] | 8000 | 14.7 | 
